# Measured values from publication PMC8207330 (Leukemia research, 2017).
# Several values for one entry are separate records, joined by “and”; a condition that tells them apart may be missing. Equal entries are not always repeated. Where two headings read alike, the source gives them in different places.
# Legend:
# [1] = tested on: patients with JAK2^V617F-positive myelofibrosis, essential thrombocythemia, or polycythemia vera; assay type: in vivo
# [2] = Pharmacokinetics in patients; assay type: in vivo, human
# [3] = tested on: patients with JAK2^V617F-positive myelofibrosis, essential thrombocythemia, or polycythemia vera; test: Clinical efficacy; assay type: in vivo, human
# Procedure, shortened: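 Multicentre, nonrandomised, open-label phase 1 of the oral test compound given once daily in 28-day cycles. 3 + 3 escalation through 30, 60, 120, 240 and 200 mg. A 120 mg lead-in for 14–28 days was followed by 200 or 300 mg, and 120 mg was used for dose confirmation. Response was scored by IWG clinical-improvement criteria, or European LeukemiaNet criteria for PV/ET, with duration counted in cycles. Analysis was descriptive.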
# [4] = cohort 6, 200 mg (Cycle 1b), N = 7
# [5] = cohort 7, 120 mg (Cycle 1a), N = 6
# [6] = cohort 7, 300 mg (Cycle 1b), N = 5
# [7] = cohort L (withdrawn in lead-in phase), 120 mg, N = 1
# [8] = cycle 1, cohort 1, 30 mg, N = 3
# [9] = cycle 1, cohort 2, 60 mg, N = 3
# [10] = cycle 1, cohort 3, 120 mg, N = 10
# [11] = cycle 1, cohort 4, 240 mg, N = 3
# [12] = cycle 1, cohort 5, 200 mg, N = 3
structure (smiles),measurement,setting,value
Cc1cc(Nc2cc(CN3CCOCC3)c3nc(C)c(Cc4ccc(Cl)cc4F)n3n2)n[nH]1 [gandotinib],DLT: Blood creatinine increased,[1]; [4],3 (42.9) n (%)
same,DLT: Hyperkalemia,[1]; [4],0 n (%)
same,DLT: Hyperuricemia,[1]; [4],0 n (%)
same,DLT: Renal failure acute,[1]; [4],0 n (%)
same,Patients with DLT,[1]; [4],3 (42.9) n (%)
same,DLT: Blood creatinine increased,[1]; [5],0 n (%)
same,DLT: Hyperkalemia,[1]; [5],0 n (%)
same,DLT: Hyperuricemia,[1]; [5],0 n (%)
same,DLT: Renal failure acute,[1]; [5],0 n (%)
same,Patients with DLT,[1]; [5],0 n (%)
same,DLT: Blood creatinine increased,[1]; [6],1 (20.0) n (%)
same,DLT: Hyperkalemia,[1]; [6],0 n (%)
same,DLT: Hyperuricemia,[1]; [6],0 n (%)
same,DLT: Renal failure acute,[1]; [6],1 (20.0) n (%)
same,Patients with DLT,[1]; [6],2 (40.0) n (%)
same,DLT: Blood creatinine increased,[1]; [7],0 n (%)
same,DLT: Hyperkalemia,[1]; [7],0 n (%)
same,DLT: Hyperuricemia,[1]; [7],0 n (%)
same,DLT: Renal failure acute,[1]; [7],0 n (%)
same,Patients with DLT,[1]; [7],0 n (%)
same,DLT: Blood creatinine increased,"[1]; cycle 1, Total, N = 37",5 (13.5) n (%)
same,DLT: Hyperkalemia,"[1]; cycle 1, Total, N = 37",1 (2.7) n (%)
same,DLT: Hyperuricemia,"[1]; cycle 1, Total, N = 37",2 (5.4) n (%)
same,DLT: Renal failure acute,"[1]; cycle 1, Total, N = 37",1 (2.7) n (%)
same,Patients with DLT,"[1]; cycle 1, Total, N = 37",9 (24.3) n (%)
same,DLT: Blood creatinine increased,[1]; [8],0 n (%)
same,DLT: Hyperkalemia,[1]; [8],0 n (%)
same,DLT: Hyperuricemia,[1]; [8],0 n (%)
same,DLT: Renal failure acute,[1]; [8],0 n (%)
same,Patients with DLT,[1]; [8],0 n (%)
same,DLT: Blood creatinine increased,[1]; [9],0 n (%)
same,DLT: Hyperkalemia,[1]; [9],0 n (%)
same,DLT: Hyperuricemia,[1]; [9],0 n (%)
same,DLT: Renal failure acute,[1]; [9],0 n (%)
same,Patients with DLT,[1]; [9],0 n (%)
same,DLT: Blood creatinine increased,[1]; [10],0 n (%)
same,DLT: Hyperkalemia,[1]; [10],0 n (%)
same,DLT: Hyperuricemia,[1]; [10],0 n (%)
same,DLT: Renal failure acute,[1]; [10],0 n (%)
same,Patients with DLT,[1]; [10],0 n (%)
same,DLT: Blood creatinine increased,[1]; [11],0 n (%)
same,DLT: Hyperkalemia,[1]; [11],0 n (%)
same,DLT: Hyperuricemia,[1]; [11],1 (33.3) n (%)
same,DLT: Renal failure acute,[1]; [11],0 n (%)
same,Patients with DLT,[1]; [11],1 (33.3) n (%)
same,DLT: Blood creatinine increased,[1]; [12],1 (33.3) n (%)
same,DLT: Hyperkalemia,[1]; [12],1 (33.3) n (%)
same,DLT: Hyperuricemia,[1]; [12],1 (33.3) n (%)
same,DLT: Renal failure acute,[1]; [12],0 n (%)
same,Patients with DLT,[1]; [12],3 (100) n (%)
same,DLTs observed,"[1]; first 3 tested doses (30, 60, 120 mg)",No DLTs
same,treatment discontinuation due to renal failure,[1]; most frequent adverse event resulting in discontinuation,4 patients
same,Vd/F,"[2]; human, plasma, oral",682 L
same,half-life,"[2]; human, plasma, oral",~6 h
same,apparent clearance (CL/F),"[2]; mean value, CV of 68",80.7 L/h
same,time at which maximum plasma concentration (Cmax) was reached,"[2]; on average, after single and multiple doses",4 h
same,partial response,[3]; ET (1 patient enrolled),One
same,duration of clinic-hematologic partial response,[3]; PV patients,3–16 cycles
same,JAK2^V617F allele burden reduction of ≥50% at any time,[3]; across all cohorts,5 of 36
same,palpable spleen length reduction of ≥ 50% at any time during therapy,[3]; across all cohorts,20/32 and 20 of 32
same,no clinic-hematologic response,[3]; of the 6 patients with PV,3 patients
same,clinic-hematologic partial response,"[3]; of the 6 patients with PV (2 in cohort 6, 1 in cohort 7)",3 patients
